Structures are written as SMILES.

In experiment [1] the target is T1, Pyruvate dehydrogenase kinase (Rattus norvegicus) (UniProt Q63065+A6IPZ9+Q64536+O54937). As to the kind of experiment: Tested for pyruvate oxidation in rat diaphragm, measured as % conversion of [14C]pyruvate to 14CO2 at 2 mM concentration. The format is functional, tissue-based. A digest of the protocol:
(§1)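 Rat diaphragm cut into four portions, each weighed and preincubated 1 h at 37 °C in Krebs-Ringer bicarbonate, pH 7.4, gassed O2/CO2 (18:1), alone (control) or with compound. Then 4 mM (final) 1- or 2-14C sodium pyruvate added, 1 h at 37 °C. Stopped with H2SO4; 14CO2 trapped in hyamine hydroxide, scintillation counted. Tissue-free blanks included. Reported as percent stimulation versus control.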

The target of experiment [2] is T1, Pyruvate dehydrogenase kinase (Rattus norvegicus). As to the kind of experiment: Pyruvate dehydrogenase activity in vivo was measured following subcutaneous administration of 1.2 mmol/kg. It counts as functional, organism-based. A digest of the protocol:
(§2)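 Hearts frozen in liquid N2, powdered, homogenized in ice-cold phosphate/EDTA/DTT/pyruvate medium. PDH active assayed directly; PDH total after 20 min at 30 °C with 5 mM MgCl2, 2.5 mM CaCl2. 14CO2 from 0.1 mM [1-14C]pyruvate with CoA, NAD, TPP at 30 °C; expressed as % PDH active/total; ≥3 rats/group.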

Experiment [3] has the same target. As to the kind of experiment: Tested for pyruvate oxidation in rat diaphragm, measured as % conversion of [14C]pyruvate to 14CO2 at 0.5 mM concentration of DCA (dichloroacetic acid). The format is functional, tissue-based. The method in brief: as §1
The target is the same in experiment [4]. As to the kind of experiment: Pyruvate dehydrogenase active/ Pyruvate dehydrogenase total was measured by sc administering the DCA in rat at a dose of 1.2 mmol/kg. It counts as functional, organism-based. A digest of the protocol:
as §2

For experiment [5] the target is unchanged. As to the kind of experiment: Percent Stimulation of pyruvate oxidation in rat diaphragm was measured at 2 mM concentration of DCA (dichloroacetic acid). It counts as functional, tissue-based. The method in brief: as §1
For experiment [6], the species on record is Rattus norvegicus. As to the kind of experiment: Percent Stimulation of pyruvate oxidation in Rat by the compound was measured at 2 mM concentration of DCA (dichloroacetic acid). It counts as functional. A digest of the protocol:
as §1

The species named for experiment [7] is Rattus norvegicus. As to the kind of experiment: Percent stimulation of pyruvate oxidation in rat diaphragm by the compound was measured at 2 mM concentration. The format is functional. The method in brief:
as §1

The species named for experiment [8] is Rattus norvegicus. As to the kind of experiment: Percent Stimulation of pyruvate oxidation in Rat by the compound was measured at 0.5 mM concentration of DCA (dichloroacetic acid). The format is functional. A digest of the protocol:
as §1

Experiment [9] has as its system pyruvate dehydrogenase (Rattus norvegicus). As to the kind of experiment: Tested for pyruvate oxidation in rat diaphragm, measured as % conversion of [14C]pyruvate to 14CO2 at 5 mM concentration.
For experiment [10], the species on record is Rattus norvegicus. As to the kind of experiment: Percent Stimulation of pyruvate oxidation in rat diaphragm by the compound was measured at 2 mM concentration. It counts as functional. A digest of the protocol:
as §1

The species named for experiment [11] is Rattus norvegicus. As to the kind of experiment: (§3) Compound was tested in vitro for pyruvate oxidation in rat diaphragm, measured as % conversion of [14C]pyruvate to 14CO2 at 2 mM concentration of DCA (dichloroacetic acid). It counts as functional. The method in brief:
as §1

For experiment [12], the species on record is Rattus norvegicus. Described as §3. The format is functional. The method in brief:
as §1
This is another data set of the same source.

The species entered for experiment [13] is Rattus norvegicus. As to the kind of experiment: Compound was tested in vitro for pyruvate oxidation in Rat, measured as % conversion of [14C]pyruvate to 14CO2 at 0.5 mM concentration of DCA (dichloroacetic acid). It counts as functional. The method in brief:
as §1

The subject of experiment [14] is Pyruvate dehydrogenase complex (Rattus norvegicus). As to the kind of experiment: Tested for pyruvate oxidation in rat diaphragm, measured as % conversion of [14C]pyruvate to 14CO2 at 2 mM concentration.
The test system of experiment [15] is Rattus norvegicus. As to the kind of experiment: Pyruvate dehydrogenase activity in vivo was measured following subcutaneous administration of 1.2 mmol/kg of the DCA in rat at a dose of 1.2 mmol/kg. The format is functional. The method in brief: as §2
The subject of experiment [16] is Rattus norvegicus. As to the kind of experiment: Pyruvate dehydrogenase active/ Pyruvate dehydrogenase total was measured by sc administering the compound in rat at a dose of 1.2 mmol/kg. It counts as functional. The method in brief:
as §2

Regarding `O=C(O)C(=O)c1cc(I)c(O)c(I)c1`, the Stimulation turned out to be 85% in experiment [1], 5% in [3] and 120% in experiment [5]. For the same compound, the PDH active/PDH total was found to be 12% in experiment [2] and 87% in experiment [4].
`N[C@H](C(=O)O)c1ccc(O)cc1` (stereo in doubt; L-25) [OXFENICINE]: the Stimulation in experiment [6] was 123%; in [7], 136%; in [8] it was 84%.
Take `Cc1cc(C(=O)C(=O)O)ccc1O`: the Stimulation stood at 21% in [1], 2% in experiment [3] and 107% in experiment [5]. In addition, the PDH active/PDH total came out at 31% in experiment [2] and 89% in [4].
For the compound `COc1ccc(C(N)C(=O)O)cc1` (stereo in doubt; D-28) [listing 1 of 2 here], the Stimulation in [9] was -14%. Moreover, the PDH active/PDH total in [2] worked out at 11%; in experiment [4], 87%.
In the case of `NC(C(=O)O)c1ccc(Cl)cc1` (stereo not given), the Stimulation in experiment [1] is 102%; in [3], 43%; in experiment [5], 99%. The PDH active/PDH total turned out to be 43% in experiment [2] and 90% in experiment [4].
For the compound `CN(C)c1ccc(C(=O)C(=O)O)cc1`, the Stimulation in [9] is 16%; in experiment [3], 1%; in experiment [5], 156%; in [10], -5%.
As for `CCS(=O)(=O)Nc1ccc(C(=O)C(=O)O)cc1`, the Stimulation in [1] turned out to be 22%; in experiment [3], 16%; in experiment [5], 100%.
As for `COc1ccc(C(N)C(=O)O)cc1` (stereo in doubt; D-28) [listing 2 of 2 here], the Stimulation in experiment [6] was 108%; in experiment [7], 17%.
On to `CSc1ccc(C(N)C(=O)O)cc1` (racemic), for which the Stimulation was determined as 28% in experiment [9], 132% in [5] and 65% in experiment [10]. Further, the PDH active/PDH total is 20% in experiment [2] and 76% in [4].
`NC(=O)c1ccc(C(=O)C(=O)O)cc1`: the Stimulation in experiment [9] stood at 20%; in experiment [5], 200%; in experiment [10], 11%.
In the case of `CCCCSc1ccc(C(=O)C(=O)O)cc1`, the Stimulation in experiment [1] stood at 113%; in [3], 76%; in experiment [5], 200%. The values for the PDH active/PDH total in experiment [2] and in experiment [4] were 14% and 96%, respectively.
As to `O=C(O)C(=O)c1ccc(O)cc1`, the values for the PDH active/PDH total in experiment [2] and in experiment [4] were 12% and 96%, respectively. Moreover, the Stimulation in experiment [3] came out at 63%; in [5], 142%; in experiment [10], 80%.
For `N[C@H](C(=O)O)c1ccc(O)cc1` (stereo in doubt; D-26) [OXFENICINE], the Stimulation amounted to 130% in experiment [6] and 26% in experiment [7].
Turning to `O=C(O)C(=O)c1ccc(Cl)cc1`, the Stimulation amounted to 71% in [9], 48% in experiment [11] and 82% in experiment [12].
Regarding `N[C@H](C(=O)O)c1ccc(O)cc1` (stereo in doubt; L-25), the PDH active/PDH total in experiment [2] stood at 82%; in experiment [4], 87%.
With `CC(C)Sc1ccc(C(=O)C(=O)O)cc1`, the results for the Stimulation in experiment [1], in experiment [3] and in [5] were 162%, 26% and 200%, respectively. For the same compound, the figures for the PDH active/PDH total in experiment [2] and in [4] were 51% and 96%, respectively.
Take `COc1ccc(C(N)C(=O)O)cc1` (stereo in doubt; L-27) [listing 1 of 2 here]: the Stimulation worked out at 122% in [6], 79% in [13] and 124% in [7].
For `Cc1ccc(C(N)C(=O)O)cc1` (stereo not given), the results for the Stimulation in experiment [1], in [3] and in [5] were 36%, 24% and 95%, respectively.
For `O=C(O)C(=O)c1ccc(CO)cc1`, in that order: 23%, 12% and 108%.
In the case of `O=C(O)C(=O)c1ccccc1`, the figures for the Stimulation in [1], in experiment [3] and in [5] were 85%, 42% and 219%, respectively. For the same compound, the results for the PDH active/PDH total in experiment [2] and in experiment [4] were 38% and 87%, respectively.
For `COc1ccccc1C(=O)C(=O)O`, the Stimulation in experiment [9] is -2%; in experiment [5], 163%; in experiment [10] it was -10%.
For `CSc1ccc(C(=O)C(=O)O)cc1`, the Stimulation in [9] is 154%; in experiment [14] it was 123%; in experiment [5], 101%. The values for the PDH active/PDH total in experiment [2] and in [4] were 69% and 82%, respectively.
Take `COc1ccc(C(=O)C(=O)O)cc1`: the Stimulation was 132% in experiment [1], 62% in experiment [3], 161% in [5] and 132% in experiment [10]. Besides, the PDH active/PDH total is 49% in experiment [2] and 97% in experiment [4].
`COc1ccc(C(N)C(=O)O)cc1` (stereo in doubt; L-27) [listing 2 of 2 here]: in experiment [9], the Stimulation amounted to 115%. Further, the PDH active/PDH total in experiment [2] stood at 5%; in [4], 90%.
In the case of `CCSc1ccc(C(=O)C(=O)O)cc1`, the Stimulation turned out to be 231% in [1], 164% in experiment [3] and 158% in experiment [5]. Also, the figures for the PDH active/PDH total in experiment [2] and in experiment [4] were 73% and 82%, respectively.
Taken in the same sequence, the figures for `C=CCc1cc(C(=O)C(=O)O)ccc1O` were 29%, 11%, 120%, 11% and 90%.
With `Cc1ccc(C(=O)C(=O)O)cc1`, the results for the Stimulation in experiment [1], in experiment [11] and in experiment [3] were 43%, 100% and 20%, respectively. The figures for the PDH active/PDH total in experiment [2] and in experiment [15] were 50% and 97%, respectively.
Regarding `CCSc1ccc(C(N)C(=O)O)cc1` (racemic), the results for the Stimulation in [9], in experiment [5] and in [10] were 24%, 132% and 20%, respectively. The figures for the PDH active/PDH total in experiment [2] and in [4] were 5% and 80%, respectively.
On to `N[C@H](C(=O)O)c1ccc(O)cc1` (stereo in doubt; D-26), for which the PDH active/PDH total in experiment [2] was determined as 26%; in experiment [4], 87%.
With `NC(C(=O)O)c1ccccc1` (stereo not given), the Stimulation in [6] is on record as 90%. In experiment [16], the “PDH active/PDH total” value turned out to be 13%.

Values taken from ChEMBL document CHEMBL1121812, “Promotion of carbohydrate oxidation in the heart by some phenylglyoxylic acids” (1981).
